Source: ChEMBL document CHEMBL3612008, “Synthesis and anticancer effects evaluation of 1-alkyl-3-(6-(2-methoxy-3-sulfonylaminopyridin-5-yl)benzo[d]thiazol-2-yl)urea as anticancer agents with low toxicity” (Bioorg Med Chem, 2015)

Columns and labels:
HCT-116 = assay: Antiproliferative activity against human HCT116 cells incubated for 72 hrs by MTT assay; assay type: functional, cell-based; conditions: HCT-116, 72 h
Outline: (§1)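 HCT-116, MCF-7 and U-87 MG grown in DMEM with 10% FBS, 37 °C, 5% CO2; 3000-5000 cells/well preincubated 24 h, then compounds at final 100, 10, 1, 0.1, 0.01 µM for 72 h.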

U-87 MG = assay: Antiproliferative activity against human U87MG cells incubated for 72 hrs by MTT assay; assay type: functional, cell-based, U-87MG ATCC; outline: as §1
A549 = assay: Antiproliferative activity against human A549 cells incubated for 72 hrs by MTT assay; assay type: functional, cell-based; conditions: A549, 72 h
Outline: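 A549 in RPMI-1640 with 10% calf serum, 37 °C, 5% CO2; seeded 3000-5000 cells/well, 24 h before exposure to final 100, 10, 1, 0.1, 0.01 µM for 72 h. MTT (5 mg/ml in PBS) added, 4 h at 37 °C; formazan dissolved in DMSO, OD 570 nm. Three experiments in triplicate; IC50 from inhibition ratios.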

MCF7 = assay: Antiproliferative activity against human MCF7 cells incubated for 72 hrs by MTT assay; assay type: functional, cell-based; conditions: MCF7, 72 h; outline: as §1
[1] = Acute toxicity in mouse dosed orally once daily and observed for 7 days by up and down procedure; assay type: organism-based; conditions: in vivo, po
Outline: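 Male mice, 20.1 ± 1.9 g. Compound dissolved in NMP, then diluted with PEG400 and water (NMP/PEG400/H2O 1:6:3 by volume), given by gavage at 20 ml/kg. Starting dose 10 mg/kg, single mouse per step; dose raised 1.5-fold when the animal behaved normally, continuing until a death occurred.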

CCRF S-180 [2] = assay: Anticancer activity against mouse S180 cells transplanted in mouse assessed as reduction in tumor weight at 1 mg/kg, po dosed once daily for 8 days; assay type: functional; conditions: CCRF S-180, po, 192 h
CCRF S-180 [3] = assay: Anticancer activity against mouse S180 cells transplanted in mouse assessed as reduction in tumor weight at 10 mg/kg, po dosed once daily for 8 days; assay type: functional; conditions: CCRF S-180, po, 192 h
PI3K p110 beta/p85 alpha = PI3K p110 beta/p85 alpha (Homo sapiens, UniProt P42338); assay: Inhibition of p110beta/p85alpha (unknown origin) incubated for 40 mins by luciferase based ATP depletion assay; assay type: protein-complex assay
Sequence of PI3K p110 beta/p85 alpha (P27986 whole entry): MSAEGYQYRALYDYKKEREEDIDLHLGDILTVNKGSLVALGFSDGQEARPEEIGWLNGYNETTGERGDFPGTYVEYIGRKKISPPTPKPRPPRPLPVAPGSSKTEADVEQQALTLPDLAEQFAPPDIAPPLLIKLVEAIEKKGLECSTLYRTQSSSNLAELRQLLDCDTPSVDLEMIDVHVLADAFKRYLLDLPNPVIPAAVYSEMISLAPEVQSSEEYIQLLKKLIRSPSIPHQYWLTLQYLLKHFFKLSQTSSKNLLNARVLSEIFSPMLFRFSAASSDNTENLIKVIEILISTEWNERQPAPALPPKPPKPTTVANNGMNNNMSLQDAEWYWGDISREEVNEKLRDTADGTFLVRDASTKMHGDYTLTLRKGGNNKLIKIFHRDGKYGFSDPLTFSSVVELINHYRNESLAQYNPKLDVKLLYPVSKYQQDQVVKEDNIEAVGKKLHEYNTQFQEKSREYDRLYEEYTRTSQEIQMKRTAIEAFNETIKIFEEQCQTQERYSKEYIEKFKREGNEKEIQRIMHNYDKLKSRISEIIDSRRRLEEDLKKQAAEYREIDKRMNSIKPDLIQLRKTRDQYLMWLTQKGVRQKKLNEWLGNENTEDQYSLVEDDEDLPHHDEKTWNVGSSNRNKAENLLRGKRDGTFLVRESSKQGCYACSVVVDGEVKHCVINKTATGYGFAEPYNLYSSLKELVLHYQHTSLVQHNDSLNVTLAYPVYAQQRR
Sequence of PI3K p110 beta/p85 alpha (P42338 whole entry): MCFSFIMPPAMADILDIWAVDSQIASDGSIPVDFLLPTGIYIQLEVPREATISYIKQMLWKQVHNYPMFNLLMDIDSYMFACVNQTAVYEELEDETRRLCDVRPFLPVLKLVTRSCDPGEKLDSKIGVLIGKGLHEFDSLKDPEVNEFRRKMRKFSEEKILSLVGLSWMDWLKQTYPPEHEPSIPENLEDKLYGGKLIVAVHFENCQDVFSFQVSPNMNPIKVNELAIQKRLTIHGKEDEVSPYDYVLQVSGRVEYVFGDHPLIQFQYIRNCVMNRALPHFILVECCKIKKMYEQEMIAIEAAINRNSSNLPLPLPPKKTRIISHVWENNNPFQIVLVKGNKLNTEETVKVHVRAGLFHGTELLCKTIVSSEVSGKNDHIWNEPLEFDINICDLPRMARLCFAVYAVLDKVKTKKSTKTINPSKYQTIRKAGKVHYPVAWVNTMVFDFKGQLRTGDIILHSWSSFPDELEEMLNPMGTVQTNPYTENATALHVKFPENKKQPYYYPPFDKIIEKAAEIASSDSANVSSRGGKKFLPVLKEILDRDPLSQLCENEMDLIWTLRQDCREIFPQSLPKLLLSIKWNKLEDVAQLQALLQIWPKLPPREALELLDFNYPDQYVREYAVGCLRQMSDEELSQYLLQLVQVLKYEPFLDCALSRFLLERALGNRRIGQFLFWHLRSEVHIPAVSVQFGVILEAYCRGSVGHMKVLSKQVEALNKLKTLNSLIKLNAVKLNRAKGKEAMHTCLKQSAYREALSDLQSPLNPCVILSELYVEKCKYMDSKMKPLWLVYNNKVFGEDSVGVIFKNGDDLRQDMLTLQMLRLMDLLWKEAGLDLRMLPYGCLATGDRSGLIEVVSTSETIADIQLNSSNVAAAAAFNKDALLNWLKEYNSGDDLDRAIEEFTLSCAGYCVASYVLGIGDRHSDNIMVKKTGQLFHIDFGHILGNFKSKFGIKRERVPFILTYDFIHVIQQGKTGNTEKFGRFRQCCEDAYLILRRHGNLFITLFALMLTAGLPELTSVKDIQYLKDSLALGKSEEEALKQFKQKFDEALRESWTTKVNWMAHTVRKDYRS

Mus musculus = assay: Toxicity in mouse S180 cells transplanted mouse assessed as increase in body weight at 1 to 10 mg/kg, po dosed once daily for 8 days; assay type: organism-based, CCRF S-180; conditions: in vivo, 192 h
Outline: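 S180 flank homograft mice (3×10^6 cells s.c., 8 per group) dosed orally once daily for 8 days at 1.0, 3.0 or 10.0 mg/kg in NMP/PEG400/H2O (1:6:3), solvent-only controls; body weights recorded daily and again at sacrifice on Day 9.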

mTORC1 = mTORC1 (Homo sapiens, UniProt P42345); assay: Inhibition of mTORC1 (unknown origin) incubated for 40 mins by luciferase based ATP depletion assay; assay type: protein-complex assay
CCRF S-180 [4] = assay: Anticancer activity against mouse S180 cells transplanted in mouse assessed as reduction in tumor weight at 3 mg/kg, po dosed once daily for 8 days; assay type: functional; conditions: CCRF S-180, po, 192 h
[5] = target: PI3-kinase subunit gamma/Phosphoinositide 3-kinase regulatory subunit 5 (Homo sapiens, UniProt P48736); assay: Inhibition of p110gamma/PIK3R5 (unknown origin) incubated for 40 mins by luciferase based ATP depletion assay; assay type: protein-complex assay
[6] = target: PI3-kinase p110-alpha/p85-alpha (Homo sapiens, UniProt P42336); assay: Inhibition of p110alpha/p85alpha (unknown origin) incubated for 40 mins by luciferase based ATP depletion assay; assay type: protein-complex assay
Sequence of PI3-kinase p110-alpha/p85-alpha (P27986 whole entry): as the sequence (P27986 whole entry) above
Sequence of PI3-kinase p110-alpha/p85-alpha (P42336 whole entry): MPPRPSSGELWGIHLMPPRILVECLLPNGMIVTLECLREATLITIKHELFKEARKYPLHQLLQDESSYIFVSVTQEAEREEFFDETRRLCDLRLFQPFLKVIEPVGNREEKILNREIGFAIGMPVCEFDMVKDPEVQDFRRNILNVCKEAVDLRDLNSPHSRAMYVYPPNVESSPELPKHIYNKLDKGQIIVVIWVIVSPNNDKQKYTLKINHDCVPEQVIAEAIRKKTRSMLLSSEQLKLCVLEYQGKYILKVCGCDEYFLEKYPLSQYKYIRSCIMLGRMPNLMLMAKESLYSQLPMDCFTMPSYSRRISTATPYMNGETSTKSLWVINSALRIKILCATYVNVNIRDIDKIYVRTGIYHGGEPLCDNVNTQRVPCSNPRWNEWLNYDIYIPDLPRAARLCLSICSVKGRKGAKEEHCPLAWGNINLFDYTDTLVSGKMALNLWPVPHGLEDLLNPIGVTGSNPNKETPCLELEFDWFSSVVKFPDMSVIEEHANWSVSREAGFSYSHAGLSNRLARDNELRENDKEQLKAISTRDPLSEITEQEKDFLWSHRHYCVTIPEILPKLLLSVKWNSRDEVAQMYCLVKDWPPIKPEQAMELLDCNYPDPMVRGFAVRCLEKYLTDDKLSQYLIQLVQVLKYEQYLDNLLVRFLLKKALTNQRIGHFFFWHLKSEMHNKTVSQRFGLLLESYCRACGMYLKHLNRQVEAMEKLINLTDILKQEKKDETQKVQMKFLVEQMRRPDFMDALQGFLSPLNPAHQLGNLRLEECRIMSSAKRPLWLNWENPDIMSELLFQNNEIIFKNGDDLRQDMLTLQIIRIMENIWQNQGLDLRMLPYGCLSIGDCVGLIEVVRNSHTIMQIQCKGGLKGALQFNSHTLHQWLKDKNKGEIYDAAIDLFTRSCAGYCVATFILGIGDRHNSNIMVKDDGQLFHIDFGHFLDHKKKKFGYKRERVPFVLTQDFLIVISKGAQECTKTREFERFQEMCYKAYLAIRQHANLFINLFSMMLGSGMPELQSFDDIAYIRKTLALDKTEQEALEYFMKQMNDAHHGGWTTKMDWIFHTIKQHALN

[7] = target: PI3-kinase p110-delta/p85-alpha (Homo sapiens, UniProt O00329); assay: Inhibition of p110delta/p85alpha (unknown origin) incubated for 40 mins by luciferase based ATP depletion assay; assay type: protein-complex assay
Sequence of PI3-kinase p110-delta/p85-alpha (P27986 whole entry): as the sequence (P27986 whole entry) above
Sequence of PI3-kinase p110-delta/p85-alpha (O00329 whole entry): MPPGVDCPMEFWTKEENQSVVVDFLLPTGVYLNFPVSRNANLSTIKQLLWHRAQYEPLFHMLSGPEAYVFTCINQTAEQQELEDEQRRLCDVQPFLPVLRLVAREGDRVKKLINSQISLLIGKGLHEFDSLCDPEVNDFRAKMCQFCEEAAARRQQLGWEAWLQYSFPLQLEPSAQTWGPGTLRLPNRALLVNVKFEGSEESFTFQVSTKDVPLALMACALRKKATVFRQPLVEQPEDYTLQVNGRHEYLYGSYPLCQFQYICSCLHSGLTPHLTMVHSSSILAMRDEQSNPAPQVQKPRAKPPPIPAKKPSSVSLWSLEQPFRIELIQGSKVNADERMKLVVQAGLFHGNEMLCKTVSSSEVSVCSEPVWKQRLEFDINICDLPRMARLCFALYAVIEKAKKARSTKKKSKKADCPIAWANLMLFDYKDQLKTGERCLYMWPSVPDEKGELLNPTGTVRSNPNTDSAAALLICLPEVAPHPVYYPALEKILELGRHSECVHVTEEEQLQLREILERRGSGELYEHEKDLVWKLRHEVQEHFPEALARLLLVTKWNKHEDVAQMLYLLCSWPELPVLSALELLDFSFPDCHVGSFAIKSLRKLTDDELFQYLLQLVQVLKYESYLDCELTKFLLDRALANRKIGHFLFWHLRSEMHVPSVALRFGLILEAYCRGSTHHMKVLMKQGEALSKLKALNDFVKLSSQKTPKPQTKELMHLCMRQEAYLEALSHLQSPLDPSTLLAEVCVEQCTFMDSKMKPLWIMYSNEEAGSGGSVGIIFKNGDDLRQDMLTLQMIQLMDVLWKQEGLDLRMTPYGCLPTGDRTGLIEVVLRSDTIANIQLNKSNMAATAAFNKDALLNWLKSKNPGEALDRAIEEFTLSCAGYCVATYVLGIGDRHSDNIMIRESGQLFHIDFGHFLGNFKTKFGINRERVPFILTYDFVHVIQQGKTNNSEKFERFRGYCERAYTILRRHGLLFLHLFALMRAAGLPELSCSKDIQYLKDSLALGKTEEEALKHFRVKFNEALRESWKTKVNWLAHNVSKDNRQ

IC50 (HCT-116) [nM] | IC50 (U-87 MG) [nM] | IC50 (A549) [nM] | IC50 (MCF7) [nM] | Structure (SMILES) | other results
2960 | 2390 | 6690 | 950 | O=C(NCCN1CCOCC1)Nc1nc2ccc(-c3cnc(Cl)c(NS(=O)(=O)c4ccc(F)cc4)c3)cc2s1 | 
520 | 490 | 430 | 750 | COc1ncc(-c2ccc3nc(NC(=O)NCCN4CCOCC4)sc3c2)cc1NS(=O)(=O)c1ccc(F)cc1 | 
5750 |  |  |  | O=S(=O)(Nc1cc(-c2ccc3nc(NC4CC4)sc3c2)cnc1Cl)c1ccc(F)cc1 | 
540 | 1050 | 530 | 650 | COc1ncc(-c2ccc3nc(NC(=O)NCCN4CCOCC4)sc3c2)cc1NS(=O)(=O)c1ccc(Cl)cc1 | 
640 | 1670 | 1920 | 1800 | COc1ncc(-c2ccc3nc(NC(=O)NCCN4CCOCC4)sc3c2)cc1NS(=O)(=O)C1CC1 | 
4550 | 8380 | 4710 | 2300 | COc1ncc(-c2ccc3nc(NC(=O)NCCN4CCOCC4)sc3c2)cc1C#N | 
 | 1410 | 760 | 480 | Cn1c(=O)n(-c2ccc(C(C)(C)C#N)cc2)c2c3cc(-c4cnc5ccccc5c4)ccc3ncc21 [DACTOLISIB] | 
180 | 360 | 310 | 170 | CCN(CC)CCNC(=O)Nc1nc2ccc(-c3cnc(OC)c(NS(=O)(=O)c4ccc(C)cc4)c3)cc2s1 | 
570 | 520 | 380 | 210 | COc1ncc(-c2ccc3nc(NC(=O)NCCN4CCOCC4)sc3c2)cc1NS(=O)(=O)c1ccc(C)cc1 | 
1750 | 1720 | 1030 | 1090 | O=C(Nc1nc2ccc(-c3cnc(Cl)c(NS(=O)(=O)c4ccc(F)cc4)c3)cc2s1)NC1CC1 | 
610 | 750 | 330 | 450 | COc1ncc(-c2ccc3nc(NC(=O)NCCN4CCCCC4)sc3c2)cc1NS(=O)(=O)c1ccc(F)cc1 | 
> 20000 |  |  |  | CCOC(=O)CNc1nc2ccc(-c3cnc(OC)c(NS(=O)(=O)c4ccc(F)cc4)c3)cc2s1 | 
> 20000 | 7230 | 5160 | > 20000 | COc1ccc(-c2ccc3nc(NC(=O)NCCN4CCOCC4)sc3c2)cn1 | 
470 | 520 | 900 | 1190 | COc1ncc(-c2ccc3nc(NC(=O)NC4CC4)sc3c2)cc1NS(=O)(=O)c1ccc(F)cc1 | 
240 | 1020 | 470 | 500 | COc1ncc(-c2ccc3nc(NC(=O)NCCN(C)C)sc3c2)cc1NS(=O)(=O)c1ccc(F)cc1 | 
1560 | 1500 | 1330 | 450 | COc1ncc(-c2ccc3nc(NC4CC4)sc3c2)cc1NS(=O)(=O)c1ccc(F)cc1 | 
250 | 480 | 490 | 260 | COc1ncc(-c2ccc3nc(NC(=O)NCCN4CCOCC4)sc3n2)cc1NS(=O)(=O)c1ccc(F)cc1 | 
> 20000 |  |  |  | CCCNc1nc2ccc(-c3cnc(Cl)c(NS(=O)(=O)c4ccc(F)cc4)c3)cc2s1 | 
920 | 1390 | 5260 | 710 | CCN(CC)CCNC(=O)Nc1nc2ccc(-c3cnc(Cl)c(NS(=O)(=O)c4ccc(F)cc4)c3)cc2s1 | 

Structure (SMILES) | IC50 (HCT-116) [nM] | IC50 (U-87 MG) [nM] | IC50 (A549) [nM] | IC50 (MCF7) [nM] | other results
COc1ncc(-c2ccc3nc(NC(=O)NCCN4CCN(C)CC4)sc3c2)cc1NS(=O)(=O)c1ccc(F)cc1 | 540 | 440 | 550 | 470 | LD50 at 168 h [1]: 300 mg/kg
CCN(CC)CCNC(=O)Nc1nc2ccc(-c3cnc(OC)c(NS(=O)(=O)c4ccc(F)cc4)c3)cc2s1 | 300 | 390 | 450 | 320 | inhibition in vivo at 1 mg/kg (CCRF S-180 [2]): 27.2%; inhibition in vivo at 10 mg/kg (CCRF S-180 [3]): 56.2%; IC50 (PI3K p110 beta/p85 alpha): 90 nM; Activity (Mus musculus): Non-toxic; IC50 (mTORC1): 78 nM; LD50 at 168 h [1]: 320 mg/kg; inhibition in vivo at 3 mg/kg (CCRF S-180 [4]): 44.3%; IC50 [5]: 11 nM; IC50 [6]: 13 nM; IC50 [7]: 148 nM
CC(=O)Nc1nc2ccc(-c3cnc(Cl)c(NS(=O)(=O)c4ccc(F)cc4)c3)cc2s1 | 440 | 440 | 410 | 430 | LD50 at 168 h [1]: 20 mg/kg
COc1ncc(-c2ccc3nc(NC(=O)NCCN4CCCC4)sc3c2)cc1NS(=O)(=O)c1ccc(F)cc1 | 310 | 360 | 300 | 410 | LD50 at 168 h [1]: 300 mg/kg
CNC(=O)Nc1nc2ccc(-c3cnc(OC)c(NS(=O)(=O)c4ccc(F)cc4)c3)cc2s1 | 870 | 1230 | 1560 | 1190 | LD50 at 168 h [1]: 40 mg/kg
